In PubChem BioAssay:
The source made the active and inactive calls.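 How the source made its calls, unless noted: active means viability at or under a set limit in both replicates, limit being median viability minus 3 SD (cut at about 48% in these data, passing the limit was not always enough); inconclusive means at or under the limit in just one replicate; inactive means at or above the limit in both replicates.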

Legend:
[1] = Her2 expression decrease, cell viability multiplex – SKBR3 breast tumor cells, AlphaScreen, ATP viability, primary screen (AID 461;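 active means Her2 level under about 52% in both replicate screens, with viability over 70% of control, limit read from the data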;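 on Her2 level: lower value means less Her2 protein in the cells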;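 on viability: percent of carrier control wells set as 100% viability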); settings: SKBR3 Her2 protein level, 18-24 h, measured here: SKBR3 viability, ATP luminescence, at 10 µM
[2] = biological target: Receptor tyrosine-protein kinase erbB-2 (Homo sapiens) (UniProt P04626); assay: as above; settings: 18-24 h, at 10 µM, stronger effect = lower value
Receptor tyrosine-protein kinase erbB-2 (Homo sapiens), sequence (P04626 whole entry, looked up): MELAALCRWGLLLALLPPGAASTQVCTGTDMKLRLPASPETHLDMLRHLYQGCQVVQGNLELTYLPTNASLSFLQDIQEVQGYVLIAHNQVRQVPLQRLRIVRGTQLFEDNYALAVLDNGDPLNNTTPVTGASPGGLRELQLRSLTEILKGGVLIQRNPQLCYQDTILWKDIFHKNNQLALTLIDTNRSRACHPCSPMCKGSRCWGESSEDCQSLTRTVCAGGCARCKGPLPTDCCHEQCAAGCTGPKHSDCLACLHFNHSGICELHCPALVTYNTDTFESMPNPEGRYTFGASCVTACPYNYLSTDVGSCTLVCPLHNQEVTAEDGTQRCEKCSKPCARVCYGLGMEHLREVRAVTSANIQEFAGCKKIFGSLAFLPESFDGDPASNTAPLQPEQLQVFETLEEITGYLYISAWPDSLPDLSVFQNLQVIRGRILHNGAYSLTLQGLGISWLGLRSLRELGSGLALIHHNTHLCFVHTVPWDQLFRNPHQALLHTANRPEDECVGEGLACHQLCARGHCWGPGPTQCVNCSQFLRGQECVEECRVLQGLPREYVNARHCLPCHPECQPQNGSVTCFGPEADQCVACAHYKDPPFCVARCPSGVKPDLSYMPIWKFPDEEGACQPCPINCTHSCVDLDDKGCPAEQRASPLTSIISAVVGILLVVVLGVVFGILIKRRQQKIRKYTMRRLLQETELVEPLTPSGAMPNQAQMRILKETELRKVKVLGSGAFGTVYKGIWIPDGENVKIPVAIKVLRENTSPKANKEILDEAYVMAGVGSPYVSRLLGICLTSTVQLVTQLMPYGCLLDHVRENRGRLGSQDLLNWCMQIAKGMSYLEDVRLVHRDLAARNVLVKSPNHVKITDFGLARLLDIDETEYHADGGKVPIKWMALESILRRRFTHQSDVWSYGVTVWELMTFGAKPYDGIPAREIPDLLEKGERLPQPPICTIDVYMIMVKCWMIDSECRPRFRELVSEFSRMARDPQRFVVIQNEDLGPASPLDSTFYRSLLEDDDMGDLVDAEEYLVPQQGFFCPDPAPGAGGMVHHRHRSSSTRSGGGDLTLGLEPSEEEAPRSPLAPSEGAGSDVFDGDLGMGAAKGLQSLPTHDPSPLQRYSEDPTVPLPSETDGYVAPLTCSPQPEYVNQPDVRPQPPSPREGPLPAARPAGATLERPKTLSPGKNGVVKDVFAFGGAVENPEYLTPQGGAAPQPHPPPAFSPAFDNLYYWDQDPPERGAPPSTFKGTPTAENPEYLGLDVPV

[3] = reduced viability of SK-BR-3 breast cancer cells – cell-based, 24 h, human, pilot screen (AID 572;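 active means viability at or below 10% of carrier control in both of two separate runs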;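 further: compound exposure lasted between 18 and 24 h rather than exactly 24 h; 100% = carrier-treated control wells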); settings: SK-BR-3 viability, CellTiter-Glo luminescence, at 10 µM, stronger effect = lower value
[4] = HUVEC growth inhibition – cell-based, human, primary screen (AID 575;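 active means viability at or below 30% in both replicate assays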;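 further: 100% = median of untreated cell wells with 0.1% DMSO on each plate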); settings: HUVEC proliferation, CellTiter-Glo luminescence, 72 h; at 10 µM; stronger effect = lower value
Method in brief: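 Assay system: Primary human umbilical vein endothelial cells | Quantity: 1250 cells per well | Medium: Supplemented EBM, 2% fetal bovine serum | Detection: CellTiter-Glo luminescence measuring cellular ATP | Read-out: % viability vs DMSO wells | Plate: Collagen-coated 384-well format | Times: 72 h exposure, 37 °C, 5% CO2, 30 min RT equilibration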

[5] = H69AR cell proliferation blockers – human, duplicate replicates, primary screen (AID 580); settings: H69AR lung tumor cells viability, ATP luminescence, 72 h; at 10 µM; stronger effect = lower value;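 further: 100% = mean luminescence of untreated wells and 0% = no signal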
[6] = MRP1 drug-resistance reversers in H69AR cells – cell-based, doxorubicin co-treatment, pilot screen (AID 601;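 active means viability loss from added drug above about 55%, and viability with drug at most 40%, in both replicates, limit read from the data, passing the limit was not always enough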); settings: CellTiter-Glo, 72 h, at 10 µM; for differential viability (reversal): stronger effect = higher value
[7] = yeast transport mutant growth inhibition pilot in 384-well plates, post-Golgi transport modulator project (AID 636; in the data active means inhibition above about 31%); settings: absorbance 615 nm, about 18 h, stronger effect = higher value
[8] = growth suppression of yeast trafficking mutant, preliminary HTS, modulators of trafficking downstream of Golgi apparatus project, 1536-format plate, OD 615 nm (AID 637; in the data active means inhibition above about 30%); settings: yeast transport mutant growth, absorbance 615 nm, 18 h; stronger effect = higher value
[9] = H69AR cells + 2 uM doxorubicin, measured here: viability with 2 uM doxorubicin, stronger effect = lower value
[10] = H69AR cells, compound alone cytotoxicity

| SMILES | viability [1] [%] | Her2 level [2] | viability [3] | viability [4] | viability [5] | differential viability (reversal) ([6]; H69AR cells + 2 uM doxorubicin) | viability [6, 9] [%] | viability [6, 10] [%] | inhibition [7] | inhibition [8] |
| --- | --- | --- | --- | --- | --- | --- | --- | --- | --- | --- |
| COc1cc2c(=O)n(Cc3ccccc3)c(=O)n(CC(=O)NCc3ccco3)c2cc1OC | 126 | 83% (inactive) | 126% (inactive) | 95.4% (inactive) | 86.2% (inactive) | -0.76% (inactive) | 87 | 86.2 | -8% (inactive) | -3.65% (inactive) |
| Cn1c(/C(C#N)=C/Nc2ccccn2)nc2ccccc21 | 75 | 106% (inactive) | 75% (inactive) | 110% (inactive) | 73.5% (inactive) | -12.4% (inactive) | 85.9 | 73.5 | 4.47% (inactive) | 29.5% (inactive) |
| CCN(c1cccc(C)c1)S(=O)(=O)c1ccc2[nH]c(=O)c(=O)[nH]c2c1 | 108 | 75% (inactive) | 108% (inactive) | 88.7% (inactive) | 92.1% (inactive) | 1.35% (inactive) | 90.8 | 92.1 | -2.24% (inactive) | 0.91% (inactive) |
| CCCn1c(NC(=O)C2COc3ccccc3O2)nc2ccccc21 (stereo not given) | 99.5 | 90% (inactive) | 99.5% (inactive) | 66.1% (inactive) | 67.8% (inactive) | -13.7% (inactive) | 81.6 | 67.8 | -3.47% (inactive) | 5.74% (inactive) |
| C=CCSC1=C(C#N)C(c2ccccc2Cl)CC(=O)N1 (stereo not given) | 72 | 85.5% (inactive) | 72% (inactive) | 103% (inactive) | 96.5% (inactive) | 1.45% (inactive) | 95.1 | 96.5 | 0.27% (inactive) | -2.26% (inactive) |
| Cc1cc(C)c(C#N)c(SCc2[nH]nc3c2C(c2ccccc2)C(C#N)=C(N)O3)n1 (stereo not given) | 93 | 80.5% (inactive) | 93% (inactive) | 85.3% (inactive) | 99.7% (inactive) | 4.6% (inactive) | 95.1 | 99.7 | -5.33% (inactive) | -4.03% (inactive) |
| Cc1cc(C)nc(NC(=O)c2ccc(OC(C)C)cc2)n1 | 102 | 90% (inactive) | 102% (inactive) | 95.8% (inactive) | 104% (inactive) | 14.3% (inactive) | 90.2 | 104 | -6.03% (inactive) | -4.13% (inactive) |
| O=C(Nc1ccc(Cc2ccc(NC(=O)N3CCOCC3)cc2)cc1)N1CCOCC1 | 97 | 94% (inactive) | 97% (inactive) | 90.1% (inactive) | 98.5% (inactive) | 15.7% (inactive) | 82.8 | 98.5 | -4.87% (inactive) | -1.17% (inactive) |
| O=c1c2cc(Cl)ccc2[nH]c(=S)n1Cc1ccco1 | 84.5 | 81% (inactive) | 84.5% (inactive) | 93.6% (inactive) | 86.7% (inactive) | -1.27% (inactive) | 88 | 86.7 | -8.13% (inactive) | 10.2% (inactive) |
| O=C(Nc1ccccc1)N(CCN1CCOCC1)Cc1ccccc1F | 106 | 103% (inactive) | 106% (inactive) | 92.2% (inactive) | 92.3% (inactive) | -16% (inactive) | 108 | 92.3 | 2.11% (inactive) | 1.64% (inactive) |
| NC(=O)COC(=O)CNC(=O)c1ccc(Cl)cc1 | 125 | 98% (inactive) | 125% (inactive) | 86.1% (inactive) | 101% (inactive) | 16.1% (inactive) | 84.7 | 101 | -2.4% (inactive) | -0.81% (inactive) |
| COc1ccc(C2(C(=O)N3CCCC3)CCOCC2)cc1OC | 88.5 | 126% (inactive) | 88.5% (inactive) | 82.2% (inactive) | 97.2% (inactive) | 9.43% (inactive) | 87.8 | 97.2 | 3.21% (inactive) | -11% (inactive) |
| CCOc1ccc(NC(=O)CN(C)S(=O)(=O)c2cccs2)cc1 | 104 | 100% (inactive) | 104% (inactive) | 101% (inactive) | 93.9% (inactive) | 6.1% (inactive) | 87.8 | 93.9 | -3.2% (inactive) | 1.45% (inactive) |
| CS(=O)(=O)N(Cc1nc2sc3c(c2c(=O)[nH]1)CCCC3)C1CCCCC1 | 91 | 112% (inactive) | 91% (inactive) | 77.9% (inactive) | 84% (inactive) | 1.24% (inactive) | 82.7 | 84 | -4.8% (inactive) | -0.49% (inactive) |
| COc1ccc(-n2ncc3c(NCCCN4CCOCC4)ncnc32)cc1 | 102 | 102% (inactive) | 102% (inactive) | 103% (inactive) | 109% (inactive) | 4.54% (inactive) | 104 | 109 | -6.13% (inactive) | 7.87% (inactive) |
| Cc1cccc(N2CCN(C(=O)CCn3c(=S)[nH]c4cc5c(cc4c3=O)OCO5)CC2C)c1 (stereo not given) | 86 | 85.5% (inactive) | 86% (inactive) | 38.2% (inactive) | 50.8% (inactive) | -5.97% (inactive) | 56.8 | 50.8 | -1.3% (inactive) | 1.27% (inactive) |

| SMILES | viability [1] [%] | Her2 level [2] | viability [3] | viability [4] | viability [5] | differential viability (reversal) ([6]; H69AR cells + 2 uM doxorubicin) | viability [6, 9] [%] | viability [6, 10] [%] | inhibition [7] | inhibition [8] |
| --- | --- | --- | --- | --- | --- | --- | --- | --- | --- | --- |
| CCOc1ccc(NC(=O)CN2CCN(CC(=O)Nc3ccc(F)c(F)c3)CC2)cc1 | 95 | 102% (inactive) | 95% (inactive) | 89.3% (inactive) | 79.8% (inactive) | 22.7% (inactive) | 57.1 | 79.8 | -3.6% (inactive) | 4.92% (inactive) |
| COC(=O)C1=C(C)NC(=O)C1(Nc1ccc(Cl)cn1)C(F)(F)F (stereo not given) | 90.5 | 83.5% (inactive) | 90.5% (inactive) | 103% (inactive) | 96.5% (inactive) | -1.2% (inactive) | 97.7 | 96.5 | -3.59% (inactive) | -5.17% (inactive) |
| O=C(COc1ccc(F)cc1Br)N1CCc2ccccc21 | 97.5 | 100% (inactive) | 97.5% (inactive) | 77.3% (inactive) | 75.3% (inactive) | -6% (inactive) | 81.3 | 75.3 | -1.43% (inactive) | -0.33% (inactive) |
| CCOC(=O)C(NC(=O)c1ccc(OC)cc1)(N1CCOCC1)C(F)(F)F (stereo not given) | 112 | 95.5% (inactive) | 112% (inactive) | 115% (inactive) | 100% (inactive) | -2.41% (inactive) | 102 | 100 | -4.81% (inactive) | 0.32% (inactive) |
| N#CCSc1nc2c(c(C3CC=CCC3)c1C#N)CCC2 (stereo not given) | 88.5 | 81.5% (inactive) | 88.5% (inactive) | 63.4% (inactive) | 100% (inactive) | 12.8% (inactive) | 87.2 | 100 | -3.07% (inactive) | -1.94% (inactive) |
| O=C(Oc1ccc2c(c1)CCC2)N1CCOCC1 | 90 | 144% (inactive) | 90% (inactive) | 99.9% (inactive) | 95.6% (inactive) | 6.64% (inactive) | 88.9 | 95.6 | 4.87% (inactive) | -5% (inactive) |
| Cc1ccc(-n2c(Cn3cnc4ccccc43)nnc2SCC(=O)O)cc1 | 102 | 108% (inactive) | 102% (inactive) | 94.3% (inactive) | 97.7% (inactive) | 5.34% (inactive) | 92.3 | 97.7 | -4.13% (inactive) | 24.3% (inactive) |
| Cc1ccc(N2CC(C)Cn3c2nc2c3c(=O)n(CC(=O)OCc3ccccc3)c(=O)n2C)cc1C (stereo not given) | 86.5 | 99.5% (inactive) | 86.5% (inactive) | 74.8% (inactive) | 93.8% (inactive) | 26.6% (inactive) | 67.2 | 93.8 | -4.32% (inactive) | 1.97% (inactive) |
| Cc1nn(C(=O)c2cc3sccc3[nH]2)c(C)c1C | 95 | 104% (inactive) | 95% (inactive) | 74.1% (inactive) | 106% (inactive) | 2.57% (inactive) | 103 | 106 | -4.47% (inactive) | -4.83% (inactive) |
| CCOC(=O)Cn1nnnc1C(C(C)C)N(Cc1cc2c(C)cc(C)cc2[nH]c1=O)C1CCCC1 (stereo not given) | 98 | 102% (inactive) | 98% (inactive) | 58.6% (inactive) | 88.5% (inactive) | -1.4% (inactive) | 89.9 | 88.5 | -5.41% (inactive) | 16.6% (inactive) |
| O=C(Nc1cccc(F)c1)c1cccc(S(=O)(=O)N2CCOCC2)c1 | 107 | 87% (inactive) | 107% (inactive) | 92.8% (inactive) | 91.6% (inactive) | 0.615% (inactive) | 91 | 91.6 | -6.71% (inactive) | -5.71% (inactive) |
| COc1cc(-c2nc(-c3cccc(C(F)(F)F)c3)no2)cc(OC)c1OC | 102 | 99.5% (inactive) | 102% (inactive) | 94.4% (inactive) | 93.4% (inactive) | 10.7% (inactive) | 82.6 | 93.4 | -1.87% (inactive) | -2.58% (inactive) |
| Cc1cc(NC(=O)c2ccccc2Oc2ccccc2)no1 | 97 | 92.5% (inactive) | 97% (inactive) | 93.5% (inactive) | 110% (inactive) | 16.8% (inactive) | 93.5 | 110 | -5.33% (inactive) | 2.42% (inactive) |
| O=C(CCCn1c(=S)[nH]c2ccccc2c1=O)N1CCCCC1 | 86 | 108% (inactive) | 86% (inactive) | 87.1% (inactive) | 96.8% (inactive) | 6.58% (inactive) | 90.2 | 96.8 | -2.63% (inactive) | -8.1% (inactive) |
| Nc1nnnn1/N=C/c1ccccc1OCc1ccccc1 | 118 | 96.5% (inactive) | 118% (inactive) | 78.9% (inactive) | 95.3% (inactive) | 8.29% (inactive) | 87 | 95.3 | -4.13% (inactive) | 2.42% (inactive) |
